How the values were obtained:
SK-OV-3 = assay: Growth inhibition of human SKOV3 cells assessed as cell growth at 10^-5 M after 48 hrs by sulforhodamine B assay relative to control; format: functional; settings: SK-OV-3, 48 h, read-out: Activity
How it was run: (§1)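 NCI-60 single-dose screen at 10^-5 M. Cells grown in RPMI 1640 with 5% FBS and 2 mM L-glutamine, plated at 5,000–40,000 cells/well according to doubling time, and preincubated 24 h at 37°C, 5% CO2. Compound dissolved in DMSO and added. Exposure 48 h. Adherent cells fixed with cold TCA (10% final), suspension cells with 16% final TCA. Read-out is 0.4% SRB staining, dye solubilised in 10 mM Tris, absorbance at 515 nm. Percent growth is calculated against the time-zero plate and untreated control.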

MDA-MB-435 = assay: Growth inhibition of human MDA-MB-435 cells assessed as cell growth at 10^-5 M after 48 hrs by sulforhodamine B assay relative to control; format: functional; settings: MDA-MB-435, 48 h, read-out: Activity; how it was run: as §1
Malme-3M = assay: Growth inhibition of human MALME-3M cells assessed as cell growth at 10^-5 M after 48 hrs by sulforhodamine B assay relative to control; format: functional; settings: read-out: Activity; how it was run: as §1
LOX IMVI = assay: Growth inhibition of human LOXIMVI cells assessed as cell growth at 10^-5 M after 48 hrs by sulforhodamine B assay relative to control; format: functional; settings: read-out: Activity; how it was run: as §1
U-251 = assay: Growth inhibition of human U251 cells assessed as cell growth at 10^-5 M after 48 hrs by sulforhodamine B assay relative to control; format: functional; settings: U-251, 48 h, read-out: Activity
How it was run: (§2)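 NCI-60 single-dose screen, 10^-5 M final. Cells grown in RPMI 1640 with 5% FBS and 2 mM L-glutamine, seeded at 5,000–40,000 cells/well by doubling time. Preincubated 24 h at 37°C, 5% CO2. Compound in DMSO, diluted in medium with gentamicin, then 48 h exposure. Fixed with cold TCA, SRB stained, A515 read. Percent growth vs untreated control, time-zero plate corrected.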

SF-539 = assay: Growth inhibition of human SF539 cells assessed as cell growth at 10^-5 M after 48 hrs by sulforhodamine B assay relative to control; format: functional; settings: SF-539, 48 h, read-out: Activity; how it was run: as §1
SF-268 = assay: Growth inhibition of human SF268 cells assessed as cell growth at 10^-5 M after 48 hrs by sulforhodamine B assay relative to control; format: functional; settings: SF-268, 48 h, read-out: Activity; how it was run: as §1
KM12 = assay: Growth inhibition of human KM12 cells assessed as cell growth at 10^-5 M after 48 hrs by sulforhodamine B assay relative to control; format: functional; settings: KM12, 48 h, read-out: Activity; how it was run: as §1
[1] = Growth inhibition of human HCC2998 cells assessed as cell growth at 10^-5 M after 48 hrs by sulforhodamine B assay relative to control; format: functional; settings: HCC 2998, 48 h, read-out: Activity; how it was run: as §1
NCI-H522 = assay: Growth inhibition of human NCI-H522 cells assessed as cell growth at 10^-5 M after 48 hrs by sulforhodamine B assay relative to control; format: functional; settings: NCI-H522, 48 h, read-out: Activity; how it was run: as §1
SR = assay: Growth inhibition of human SR cells assessed as cell growth at 10^-5 M after 48 hrs by sulforhodamine B assay relative to control; format: functional; settings: read-out: Activity; how it was run: as §2
Vitamin D3 receptor = target: T1, Vitamin D3 receptor (Homo sapiens, UniProt P11473); assay: Inhibition of human vitamin D3 receptor
T1 sequence (P11473 whole entry): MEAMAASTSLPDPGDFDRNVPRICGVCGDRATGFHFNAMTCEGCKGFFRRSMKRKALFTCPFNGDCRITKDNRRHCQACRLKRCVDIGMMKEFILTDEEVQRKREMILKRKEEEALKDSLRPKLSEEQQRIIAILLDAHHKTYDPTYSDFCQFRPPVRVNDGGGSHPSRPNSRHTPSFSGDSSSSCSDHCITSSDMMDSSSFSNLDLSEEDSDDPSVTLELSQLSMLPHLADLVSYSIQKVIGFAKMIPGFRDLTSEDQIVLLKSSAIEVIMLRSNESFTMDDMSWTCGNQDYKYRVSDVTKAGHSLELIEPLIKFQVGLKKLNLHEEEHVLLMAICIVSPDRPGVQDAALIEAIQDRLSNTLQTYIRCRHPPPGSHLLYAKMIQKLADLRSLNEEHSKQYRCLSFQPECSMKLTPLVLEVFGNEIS

HL-60(TB) = assay: Growth inhibition of human HL-60(TB) cells assessed as cell growth at 10^-5 M after 48 hrs by sulforhodamine B assay relative to control; format: functional; settings: HL-60, 48 h, read-out: Activity
How it was run: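 NCI-60 one-dose screen at 10^-5 M. Cells were grown in RPMI 1640 with 5% FBS and 2 mM L-glutamine and plated at 5,000–40,000 cells/well. They were preincubated 24 h at 37°C under 5% CO2, then exposed for 48 h. Suspension cells were fixed with 80% TCA (16% final) and stained with 0.4% SRB, read at 515 nm. Percent growth is versus untreated control, corrected for time-zero.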

[2] = target: Epidermal growth factor receptor (Homo sapiens, UniProt P00533); assay: Inhibition of human EGFR
Epidermal growth factor receptor, sequence (P00533 whole entry): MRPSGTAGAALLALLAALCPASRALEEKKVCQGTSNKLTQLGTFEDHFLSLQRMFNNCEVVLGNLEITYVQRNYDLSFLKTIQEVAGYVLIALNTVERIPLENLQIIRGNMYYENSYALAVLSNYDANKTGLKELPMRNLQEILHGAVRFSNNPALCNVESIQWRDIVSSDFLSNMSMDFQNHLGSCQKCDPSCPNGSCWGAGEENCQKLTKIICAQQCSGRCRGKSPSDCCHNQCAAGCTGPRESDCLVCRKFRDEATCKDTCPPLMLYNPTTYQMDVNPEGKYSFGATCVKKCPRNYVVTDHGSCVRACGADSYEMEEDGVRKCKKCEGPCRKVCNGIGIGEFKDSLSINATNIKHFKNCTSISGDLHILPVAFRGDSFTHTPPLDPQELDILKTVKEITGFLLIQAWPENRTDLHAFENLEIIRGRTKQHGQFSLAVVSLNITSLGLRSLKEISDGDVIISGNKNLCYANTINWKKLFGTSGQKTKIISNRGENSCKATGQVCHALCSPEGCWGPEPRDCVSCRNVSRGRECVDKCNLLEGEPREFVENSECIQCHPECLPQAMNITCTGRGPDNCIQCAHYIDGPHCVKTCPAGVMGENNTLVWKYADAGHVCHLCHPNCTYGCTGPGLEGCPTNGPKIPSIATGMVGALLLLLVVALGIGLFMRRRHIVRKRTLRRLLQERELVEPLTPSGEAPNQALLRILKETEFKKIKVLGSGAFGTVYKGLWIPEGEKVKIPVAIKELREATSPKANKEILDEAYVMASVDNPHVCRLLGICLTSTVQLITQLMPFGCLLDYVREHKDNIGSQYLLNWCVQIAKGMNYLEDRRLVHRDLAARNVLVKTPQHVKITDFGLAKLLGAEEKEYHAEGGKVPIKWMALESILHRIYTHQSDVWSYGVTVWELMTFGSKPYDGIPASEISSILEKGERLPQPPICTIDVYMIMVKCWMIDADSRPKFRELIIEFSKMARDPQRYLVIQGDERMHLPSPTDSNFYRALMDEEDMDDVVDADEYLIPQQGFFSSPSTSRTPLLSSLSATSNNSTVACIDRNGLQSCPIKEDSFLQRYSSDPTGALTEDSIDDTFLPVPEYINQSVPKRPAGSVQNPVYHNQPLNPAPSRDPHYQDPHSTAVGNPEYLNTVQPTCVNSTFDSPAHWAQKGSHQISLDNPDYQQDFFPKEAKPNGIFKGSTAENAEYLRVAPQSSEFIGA

[3] = target: Proto-oncogene tyrosine-protein kinase Src (Homo sapiens, UniProt P12931); assay: Inhibition of human SRC
Proto-oncogene tyrosine-protein kinase Src, sequence (P12931 2-536 limits assumed): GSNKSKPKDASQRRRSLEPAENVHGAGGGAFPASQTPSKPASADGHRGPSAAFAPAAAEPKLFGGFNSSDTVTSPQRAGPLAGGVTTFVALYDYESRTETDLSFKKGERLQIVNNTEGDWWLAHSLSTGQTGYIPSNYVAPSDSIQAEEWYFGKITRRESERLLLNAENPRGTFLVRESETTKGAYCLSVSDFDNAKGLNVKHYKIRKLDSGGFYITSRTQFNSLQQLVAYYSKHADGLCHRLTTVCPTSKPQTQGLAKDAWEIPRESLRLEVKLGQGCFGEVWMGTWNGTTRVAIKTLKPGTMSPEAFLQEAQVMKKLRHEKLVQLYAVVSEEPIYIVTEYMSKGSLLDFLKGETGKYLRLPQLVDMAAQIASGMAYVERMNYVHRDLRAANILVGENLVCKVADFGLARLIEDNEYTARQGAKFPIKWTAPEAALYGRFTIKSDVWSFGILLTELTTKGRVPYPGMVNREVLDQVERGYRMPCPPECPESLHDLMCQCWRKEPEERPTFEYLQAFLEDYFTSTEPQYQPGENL

Cathepsin K = target: T2, Cathepsin K (Homo sapiens, UniProt P43235); assay: Inhibition of human cathepsin K
T2 sequence (P43235 whole entry): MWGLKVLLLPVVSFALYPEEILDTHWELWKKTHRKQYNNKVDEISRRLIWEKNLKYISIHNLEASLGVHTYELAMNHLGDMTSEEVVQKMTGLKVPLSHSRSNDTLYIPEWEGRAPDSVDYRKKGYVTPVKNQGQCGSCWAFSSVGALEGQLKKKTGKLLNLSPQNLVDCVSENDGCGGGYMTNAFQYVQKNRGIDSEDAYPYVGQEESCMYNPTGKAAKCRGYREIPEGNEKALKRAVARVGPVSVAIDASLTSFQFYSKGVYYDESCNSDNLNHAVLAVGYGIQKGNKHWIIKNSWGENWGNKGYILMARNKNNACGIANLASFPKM

[4] = Growth inhibition of human Hs 578T cells assessed as cell growth at 10^-5 M after 48 hrs by sulforhodamine B assay relative to control; format: functional; settings: read-out: Activity; how it was run: as §1
MDA-MB-231 = assay: Growth inhibition of human MDA-MB-231 cells assessed as cell growth at 10^-5 M after 48 hrs by sulforhodamine B assay relative to control; format: functional; settings: MDA-MB-231, 48 h, read-out: Activity; how it was run: as §1
DU-145 = assay: Growth inhibition of human DU145 cells assessed as cell growth at 10^-5 M after 48 hrs by sulforhodamine B assay relative to control; format: functional; settings: DU-145, 48 h, read-out: Activity; how it was run: as §1
UO-31 = assay: Growth inhibition of human UO31 cells assessed as cell growth at 10^-5 M after 48 hrs by sulforhodamine B assay relative to control; format: functional; settings: UO-31, 48 h, read-out: Activity; how it was run: as §2
SN12C = assay: Growth inhibition of human SN12C cells assessed as cell growth at 10^-5 M after 48 hrs by sulforhodamine B assay relative to control; format: functional; settings: read-out: Activity; how it was run: as §1

Compound	growth at 10 µM (SK-OV-3) [%]	growth at 10 µM (MDA-MB-435) [%]	growth at 10 µM (Malme-3M) [%]	growth at 10 µM (LOX IMVI) [%]	growth at 10 µM (U-251) [%]	growth at 10 µM (SF-539) [%]	growth at 10 µM (SF-268) [%]	growth at 10 µM (KM12) [%]	growth at 10 µM [1] [%]	growth at 10 µM (NCI-H522) [%]	growth at 10 µM (SR) [%]	Ki (Vitamin D3 receptor) [µM]	growth at 10 µM (HL-60(TB)) [%]	Ki [2] [µM]	Ki [3] [µM]	Ki (Cathepsin K) [µM]	growth at 10 µM [4] [%]	growth at 10 µM (MDA-MB-231) [%]	growth at 10 µM (DU-145) [%]	growth at 10 µM (UO-31) [%]	other results
Cc1ccc(-c2csc(=N)n2CC(=O)N2CCOCC2)cc1	114	87.2	131	92.8	91.8	100	101	110	98.9	93	96.2	13.7	93.2	22.9	13.3	51.2	118	98.4	108	95.3	growth at 10 µM (SN12C): 100%
N=c1scc(-c2ccccc2)n1CC(=O)N1CCOCC1	92.3	101	102	92	95.1	98.8	104	103	104	94.2	86.7	24.4	118	55.3	20.2	49.8	101	95.1	107	58	growth at 10 µM (SN12C): 101%
N=c1scc(-c2ccc(Cl)cc2)n1CC(=O)N1CCOCC1	90	84.6	105	97.9	88.3	95.8	102	106	99.9	79.5	72.7	4.13	96.6	6.64	16.7	44.9	105	97.5	104	86.1	growth at 10 µM (SN12C): 86.9%

Reference: ChEMBL document CHEMBL2434944, “Novel acetamidothiazole derivatives: synthesis and in vitro anticancer evaluation” (Eur J Med Chem, 2013)
